Test results taken from ChEMBL document CHEMBL4261524, “Succinct synthesis of saturated hydroxy fatty acids and in vitro evaluation of all hydroxylauric acids on FFA1, FFA4 and GPR84” (Medchemcomm, 2017).
The source made the active and inactive calls. The calls are words filed in the database; no cut-off is given here.

Tests used:
[1] = target: T1, Free fatty acid receptor 1 (Homo sapiens, UniProt O14842); test: Agonist activity at N-terminal FLAG-tagged/C-terminal eYFP-fused human FFA1 receptor expressed in HEK293T cells assessed as induction of beta-arrestin-2 recruitment after 15 mins by BRET assay; type: functional, cell-based
[2] = target: T2, Free fatty acid receptor 4 (Homo sapiens, UniProt Q5NUL3); test: Agonist activity at N-terminal FLAG-tagged/C-terminal eYFP-fused human FFA4 receptor expressed in HEK293T cells assessed as induction of beta-arrestin-2 recruitment after 5 mins by BRET assay; type: functional, cell-based
T2 sequence (Q5NUL3 whole entry): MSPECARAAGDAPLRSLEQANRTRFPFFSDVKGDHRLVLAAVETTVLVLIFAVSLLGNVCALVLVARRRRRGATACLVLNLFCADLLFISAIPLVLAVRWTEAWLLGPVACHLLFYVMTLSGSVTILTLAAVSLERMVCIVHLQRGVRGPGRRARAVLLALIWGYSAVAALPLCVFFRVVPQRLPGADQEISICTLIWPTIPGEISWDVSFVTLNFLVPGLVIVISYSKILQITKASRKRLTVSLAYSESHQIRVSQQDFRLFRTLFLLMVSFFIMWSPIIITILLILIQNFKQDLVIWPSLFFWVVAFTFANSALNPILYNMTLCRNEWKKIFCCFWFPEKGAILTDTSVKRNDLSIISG

[3] = target: T3, G-protein coupled receptor 84 (Homo sapiens, UniProt Q9NQS5); test: Agonist activity at N-terminal FLAG-tagged/C-terminal eYFP-fused human GPR84 expressed in CHO cell membranes assessed as induction of [35S]GTPgammaS binding after 1 hr by liquid scintillation counting method; type: functional
Summary of the method: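 Membranes were prepared from FLAG-GPR84-eYFP-expressing cells by homogenization in 10 mM Tris-HCl pH 7.4 with 0.1 mM EDTA, a 1000 × g spin to clear debris, then a 38 000 × g pellet. 10 μg membrane was incubated 1 h at 30 °C in HEPES/MgCl2/NaCl buffer, pH 7.5, with 0.05% fatty-acid-free BSA, 1 μM GDP and 0.1 nM [35S]GTPγS. Binding was read on GF/C filters by scintillation counting; means ± SEM, n ≥ 3.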

[4] = target: T1, Free fatty acid receptor 1; test: Agonist activity at N-terminal FLAG-tagged/C-terminal eYFP-fused human FFA1 receptor expressed in Flp-In T-Rex 293 cells assessed as induction of Ca2+ mobilization after 45 mins by Fura2-AM dye-based fluorescence assay; type: functional, cell-based
[5] = target: T3, G-protein coupled receptor 84; test: Agonist activity at N-terminal FLAG-tagged/C-terminal eYFP-fused human GPR84 expressed in CHO cell membranes assessed as inhibition of forskolin-induced cAMP accumulation up to 100 uM preincubated for 20 mins followed by forskolin-induction and measured after 20 mins; type: functional, cell-based
[6] = target: T3, G-protein coupled receptor 84; test: Agonist activity at N-terminal FLAG-tagged/C-terminal eYFP-fused human GPR84 expressed in CHO cell membranes assessed as inhibition of forskolin-induced cAMP accumulation preincubated for 20 mins followed by forskolin-induction and measured after 20 mins; type: functional, cell-based
[7] = target: T1, Free fatty acid receptor 1; test: Agonist activity at N-terminal FLAG-tagged/C-terminal eYFP-fused human FFA1 receptor expressed in HEK293T cells assessed as induction of beta-arrestin-2 recruitment at 100 uM after 15 mins by BRET assay relative to control; type: functional, cell-based

T3 sequence (Q9NQS5 whole entry, the tested form may be a part): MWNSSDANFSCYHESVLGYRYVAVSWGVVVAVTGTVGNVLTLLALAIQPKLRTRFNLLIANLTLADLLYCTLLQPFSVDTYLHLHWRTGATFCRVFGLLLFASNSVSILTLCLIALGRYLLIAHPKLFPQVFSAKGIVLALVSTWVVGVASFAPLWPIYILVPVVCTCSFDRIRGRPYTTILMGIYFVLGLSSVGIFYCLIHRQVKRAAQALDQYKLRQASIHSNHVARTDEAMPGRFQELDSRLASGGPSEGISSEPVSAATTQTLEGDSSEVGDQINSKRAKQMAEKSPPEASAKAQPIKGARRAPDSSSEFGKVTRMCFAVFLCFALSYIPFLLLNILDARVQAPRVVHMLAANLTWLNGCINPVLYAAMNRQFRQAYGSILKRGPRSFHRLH
T1 sequence (O14842 whole entry, the tested form may be a part): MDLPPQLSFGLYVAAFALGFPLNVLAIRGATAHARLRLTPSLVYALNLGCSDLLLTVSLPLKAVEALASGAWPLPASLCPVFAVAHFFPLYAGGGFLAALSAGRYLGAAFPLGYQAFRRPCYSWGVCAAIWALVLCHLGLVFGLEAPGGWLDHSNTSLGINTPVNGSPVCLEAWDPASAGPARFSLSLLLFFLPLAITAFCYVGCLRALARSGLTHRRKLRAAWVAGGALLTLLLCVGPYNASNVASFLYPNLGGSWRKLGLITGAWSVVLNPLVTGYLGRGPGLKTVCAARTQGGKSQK

| EC50 [1] | EC50 [2] | EC50 [3] | inhibition [5] | EC50 [6] | Activity [7] | Structure (SMILES) | EC50 [4] |
| --- | --- | --- | --- | --- | --- | --- | --- |
| > 100 µM | > 100 µM | > 100 µM | – | – | – | CCCCCC(O)CCCCCC(=O)O (centres undefined) | – |
| 6.76 µM | > 100 µM | 12.9 µM | – | – | – | CCCCCCCCCCC(O)C(=O)O (centres undefined) | – |
| > 100 µM | > 100 µM | > 100 µM | – | – | – | CCCCCCCC(O)CCCC(=O)O (centres undefined) | – |
| > 100 µM | > 100 µM | > 100 µM | – | – | – | CCCCC(O)CCCCCCC(=O)O (centres undefined) | – |
| > 100 µM | > 100 µM | > 100 µM | – | – | – | CCCC(O)CCCCCCCC(=O)O (centres undefined) | – |
| > 100 µM | > 100 µM | > 100 µM | – | – | – | CCC(O)CCCCCCCCC(=O)O (centres undefined) | – |
| > 100 µM | > 100 µM | 5.25 µM | – | – | < 25% | CCCCCCCCCC(O)CC(=O)O (centres undefined) | – |
| > 100 µM | > 100 µM | 38 µM | – | – | – | CCCCCCCCC(O)CCC(=O)O (centres undefined) | – |
| 18.6 µM | > 100 µM | > 100 µM | – | – | – | CCCCCCC(O)CCCCC(=O)O (centres undefined) | – |

The remaining lines, values behind:

| Structure (SMILES) | EC50 [1] | EC50 [2] | EC50 [3] | inhibition [5] | EC50 [6] | Activity [7] | EC50 [4] |
| --- | --- | --- | --- | --- | --- | --- | --- |
| CC(O)CCCCCCCCCC(=O)O (centres undefined) | > 100 µM | > 100 µM | > 100 µM | – | – | – | – |
| CCCCCC[C@@H](O)C/C=C\CCCCCCCC(=O)O | – | 1.32 µM | – | – | – | – | 11.5 µM |
| CCCCCCC(O)CCCCCCCCCCC(=O)O (centres undefined) | – | 1.74 µM | – | – | – | – | – |
| CCCCCCCCCCCC(=O)O [DODECANOATE] | – | 7.59 µM | 10.5 µM | inactive | 8.71 µM | – | 11.5 µM |
| O=C(O)CCCCCCCCCCCO | > 100 µM | > 100 µM | 20.9 µM | – | – | – | – |
| O=C(O)CCCCCCCCCCCCCCCO | – | 1.7 µM | – | – | – | – | 20.9 µM |
